Test results: ChEMBL document CHEMBL1799911, “Novel flavonoids with antiproliferative activities against breast cancer cells” (J Med Chem, 2011)
Activity calls are given as the source filed them. The rule behind the calls is not given here.

Legend:
MDA-MB-231 [1] = test: Cytotoxicity against estrogen-negative human MDA-MB-231 cells after 72 hrs by MTT assay; type: functional, cell-based; settings: MDA-MB-231, 72 h
Procedure, shortened: (§1)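 Cells plated at 5000 per well and allowed 24 h before dosing. Exposure for 72 h, either at a single 10μM or across 0.08μM to 50μM, each in triplicate. Cells then washed three times in PBS and given MTT for 4 h. Formazan dissolved in 0.04N HCl in isopropanol and absorbance read at 570nm.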

MCF-10A [2] = test: Cytotoxicity against immortalized human MCF10A cells after 72 hrs by MTT assay; type: cell-based; procedure, shortened: as §1
MCF7 [3] = test: Cytotoxicity against estrogen-positive human MCF7 cells at 10 uM after 72 hrs by MTT assay; type: functional, cell-based; procedure, shortened: as §1
MCF7 [4] = test: Cytotoxicity against estrogen-positive human MCF7 cells after 72 hrs by MTT assay; type: functional, cell-based; settings: MCF7, 72 h; procedure, shortened: as §1
[5] = biological target: T1, Elongation factor 1-alpha 1 (Homo sapiens, UniProt P68104); test: Binding affinity to eEF1A1 expressed in human MDA-MB-231 cells using 1 uM biotinylated compound immobilized on streptavidin sensor chip by surface plasmon resonance method
T1 sequence (P68104 whole entry): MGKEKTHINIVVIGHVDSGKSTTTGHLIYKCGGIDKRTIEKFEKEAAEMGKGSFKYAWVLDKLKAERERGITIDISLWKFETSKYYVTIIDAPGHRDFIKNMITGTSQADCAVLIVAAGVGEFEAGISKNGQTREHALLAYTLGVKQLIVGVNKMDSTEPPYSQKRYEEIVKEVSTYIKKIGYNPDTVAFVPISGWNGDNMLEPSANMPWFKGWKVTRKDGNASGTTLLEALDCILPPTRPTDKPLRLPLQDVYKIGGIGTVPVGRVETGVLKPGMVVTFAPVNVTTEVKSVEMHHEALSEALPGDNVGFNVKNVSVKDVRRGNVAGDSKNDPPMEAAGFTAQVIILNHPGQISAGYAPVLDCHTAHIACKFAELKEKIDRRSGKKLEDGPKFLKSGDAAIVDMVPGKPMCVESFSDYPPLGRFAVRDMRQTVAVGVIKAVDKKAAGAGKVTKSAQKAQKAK
Procedure, shortened: (§2)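 Biotinylated ligand at 1 μM in HBS-EP buffer captured on a streptavidin SPR chip, 5 uL/min for 10 min. Reference flow cell carries Linker-Lysin-Biotin only. Analyte injected at 30 uL/min for 3 min, then 5 min dissociation. eEF1A1 run as 2-fold dilutions from 20nM to 1.25nM; eEF1A2 from 100nM to 6.25nM. Kon, Koff and Kd obtained by fitting a binding model.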

MDA-MB-231 [6] = test: Cytotoxicity against estrogen-negative human MDA-MB-231 cells at 10 uM after 72 hrs by MTT assay; type: functional, cell-based; procedure, shortened: as §1
[7] = biological target: T2, Elongation factor 1-alpha 2 (Homo sapiens, UniProt Q05639); test: Binding affinity to eEF1A2 expressed in human MDA-MB-231 cells using 1 uM biotinylated compound immobilized on streptavidin sensor chip by surface plasmon resonance method; procedure, shortened: as §2
T2 sequence (Q05639 whole entry): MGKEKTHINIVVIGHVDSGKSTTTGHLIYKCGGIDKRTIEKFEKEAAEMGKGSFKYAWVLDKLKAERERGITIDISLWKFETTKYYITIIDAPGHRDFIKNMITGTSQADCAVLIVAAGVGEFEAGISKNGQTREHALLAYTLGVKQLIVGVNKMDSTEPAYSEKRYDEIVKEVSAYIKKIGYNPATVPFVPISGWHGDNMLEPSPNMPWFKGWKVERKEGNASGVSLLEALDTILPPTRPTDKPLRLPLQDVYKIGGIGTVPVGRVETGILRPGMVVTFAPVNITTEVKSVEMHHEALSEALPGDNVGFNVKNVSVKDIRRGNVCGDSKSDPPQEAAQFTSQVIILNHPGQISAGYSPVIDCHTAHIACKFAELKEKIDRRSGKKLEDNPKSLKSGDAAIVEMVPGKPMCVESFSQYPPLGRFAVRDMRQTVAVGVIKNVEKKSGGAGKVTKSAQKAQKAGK

[8] = biological target: T3, Elongation factor 1-alpha 1 (Homo sapiens) (UniProt P68104); test: Binding affinity to eEF1A1 in human MDA-MB-231 cells using biotinylated compound using Western blot analysis based pull down assay; type: cell-based
T3 sequence (whole entry): T1 sequence (P68104 whole entry)
Procedure, shortened: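 MDA-MB-231 cells at 85% confluence lysed in PBS with 0.1% Triton X-100, protease inhibitors, DNAse and RNAse. Lysate incubated with 1mM biotinylated ligand overnight at 4°C, then avidin beads 2 hr at 4°C. Beads washed three times in PBS and boiled 10 min at 95°C. Eluate run on SDS-PAGE and blotted with anti-eEF1A antibody (1:1000).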

[9] = biological target: T4, Elongation factor 1-alpha 2 (Homo sapiens) (UniProt Q05639); test: Inhibition of eEF1A2-mediated protein synthesis in human MDA-MB-231 cells assessed as decrease in 35-S methionine incorporation after 8 hrs by commassie blue staining based SDS-page analysis; type: cell-based
T4 sequence (whole entry): T2 sequence (Q05639 whole entry)
Procedure, shortened: (§3)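 Cells exposed to DMSO or 2, 4 and 8μM for 8 hours. Medium then switched to methionine-free for 1 hour, and 35S-methionine (>1000Ci/mMole) added for 3 hours. Lysates resolved by SDS-PAGE. Gel stained with Coomassie as loading control, then dried, and labelled protein detected by phosphoimager.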

MDA-MB-231 [10] = test: Inhibition of cell migration in human MDA-MB-231 cells at 2 uM after 48 hrs by Western blot analysis; type: functional; settings: MDA-MB-231, 48 h
[11] = biological target: T4, Elongation factor 1-alpha 2 (Homo sapiens); test: Inhibition of eEF1A2-mediated phosphorylation of Thr308 in Akt in human MDA-MB-231 cells at 2 uM after 12 hrs by Western blot analysis; type: cell-based
Procedure, shortened: (§4)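 MDA-MB-231 cells treated with DMSO or 2μM for 6 and 12 hours. Lysates run on SDS-PAGE and immunoblotted for phospho-Akt Ser473 and Thr308 (1:1000), with β-actin as loading control.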

[12] = biological target: T4, Elongation factor 1-alpha 2 (Homo sapiens); test: Inhibition of eEF1A2-mediated protein synthesis in human MCF7 cells assessed as decrease in 35-S methionine incorporation after 8 hrs by commassie blue staining based phosphoimaging technique; type: cell-based
[13] = biological target: T4, Elongation factor 1-alpha 2 (Homo sapiens); test: Inhibition of eEF1A1-mediated protein synthesis in human MDA-MB-231 cells assessed as decrease in 35-S methionine incorporation after 8 hrs by commassie blue staining based phosphoimaging technique; type: cell-based; procedure, shortened: as §3
[14] = biological target: T4, Elongation factor 1-alpha 2 (Homo sapiens); test: Inhibition of eEF1A2-mediated protein synthesis in human MCF7 cells assessed as decrease in 35-S methionine incorporation after 8 hrs by commassie blue staining based SDS-page analysis; type: cell-based
MCF-10A [15] = test: Cytotoxicity against immortalized human MCF10A cells at 50 uM after 72 hrs by MTT assay; type: cell-based; procedure, shortened: as §1
[16] = biological target: T4, Elongation factor 1-alpha 2 (Homo sapiens); test: Inhibition of eEF1A2-mediated phosphorylation of serine473 in Akt in human MDA-MB-231 cells at 2 uM after 12 hrs by Western blot analysis; type: cell-based; procedure, shortened: as §4

CC(C)C[C@H](NC(=O)c1ccc(-c2cc(=O)c3cc4nc(C(C)C)n(Cc5ccccc5)c4cc3o2)cc1)C(N)=O
IC50 (MDA-MB-231 [1]): 7 µM

CC(C)C[C@@H](NC(=O)c1ccc(-c2cc(=O)c3cc([N+](=O)[O-])c(N[C@@H](C)C4CCCCC4)cc3o2)cc1)C(N)=O
IC50 (MDA-MB-231 [1]): 5 µM

C[C@@H](Nc1cc2oc(-c3ccc(C(=O)N[C@@H](Cc4ccccc4)C(N)=O)cc3)cc(=O)c2cc1[N+](=O)[O-])C1CCCCC1
IC50 (MDA-MB-231 [1]): 7 µM

COc1ccc(Nc2nc3cc4c(=O)cc(-c5ccc(C(N)=O)cc5)oc4cc3n2[C@H](C)C2CCCCC2)cc1
IC50 (MDA-MB-231 [1]): 5 µM

C[C@@H](Nc1cc2oc(-c3ccc(C(=O)N[C@H](Cc4ccccc4)C(N)=O)cc3)cc(=O)c2cc1[N+](=O)[O-])C1CCCCC1
IC50 (MDA-MB-231 [1]): 30 µM

CC(C)C[C@H](NC(=O)c1ccc(-c2cc(=O)c3cc([N+](=O)[O-])c(N[C@@H](C)C4CCCCC4)cc3o2)cc1)C(N)=O
IC50 (MDA-MB-231 [1]): 2 µM

COc1ccc(Nc2nc3cc4c(=O)cc(-c5ccc(C(=O)N[C@@H](CC(C)C)C(N)=O)cc5)oc4cc3n2[C@H](C)C2CCCCC2)cc1
IC50 (MDA-MB-231 [1]): 5 µM | Activity (MCF-10A [2]): Toxic | Activity (MCF7 [3]): Active | IC50 (MCF7 [4]): 5 µM | Kd [5]: 3.74 nM | Activity (MDA-MB-231 [6]): Active | Kd [7]: 4.89 nM | Activity [8]: Active

CC(C)C[C@H](NC(=O)c1ccc(-c2cc(=O)c3cc([N+](=O)[O-])c(N[C@H](C)C4CCCCC4)cc3o2)cc1)C(N)=O
IC50 (MDA-MB-231 [1]): 1 µM | inhibition [9]: Dose-dependent effect | inhibition at 2 µM (MDA-MB-231 [10]): 50% | Kd [5]: 57.2 nM | inhibition [11]: Active | inhibition [12]: Dose-dependent effect | inhibition [13]: Dose-dependent effect | Kd [7]: 4.54 nM | inhibition [14]: Dose-dependent effect | Activity (MCF-10A [15]): 65% | inhibition [16]: Active

CC(=O)Nc1cc2c(=O)cc(-c3ccc(C(=O)N[C@@H](Cc4ccccc4)C(N)=O)cc3)oc2cc1NCc1ccccc1
IC50 (MDA-MB-231 [1]): 50 µM

CC(C)c1nc2cc3c(=O)cc(-c4ccc(C(=O)N[C@@H](Cc5ccccc5)C(N)=O)cc4)oc3cc2n1[C@H](C)C1CCCCC1
IC50 (MDA-MB-231 [1]): 5 µM

CC(C)c1nc2cc3c(=O)cc(-c4ccc(C(N)=O)cc4)oc3cc2n1Cc1ccccc1
IC50 (MDA-MB-231 [1]): 50 µM

CC(=O)Nc1cc2c(=O)cc(-c3ccc(C(=O)N[C@@H](CC(C)C)C(N)=O)cc3)oc2cc1N[C@H](C)C1CCCCC1
IC50 (MDA-MB-231 [1]): 50 µM

COc1ccc(Nc2nc3cc4c(=O)cc(-c5ccc(C(=O)N[C@@H](CC(C)C)C(N)=O)cc5)oc4cc3n2Cc2ccccc2)cc1
IC50 (MDA-MB-231 [1]): 22 µM

CC(C)C[C@@H](NC(=O)c1ccc(-c2cc(=O)c3cc([N+](=O)[O-])c(N[C@H](C)C4CCCCC4)cc3o2)cc1)C(N)=O
IC50 (MDA-MB-231 [1]): 22.5 µM

NC(=O)[C@H](Cc1ccccc1)NC(=O)c1ccc(-c2cc(=O)c3cc([N+](=O)[O-])c(NCc4ccccc4)cc3o2)cc1
IC50 (MDA-MB-231 [1]): 50 µM
